In test [1] the test system is HCT-116. The experiment in a line: Cytotoxicity against human HCT116 cells after 48 hrs by MTT assay. Format: functional, cell-based. Conditions: HCT-116, 48 h. The method in brief:
(§1)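 All three human tumour lines were screened in parallel by MTT colorimetric viability assay, with sorafenib as positive control. Antiproliferative potency was expressed as IC50.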
For orientation: Tetrazolium assays rely on reduction of a dye to a coloured formazan, in cell work by metabolically active cells.

The subject of test [2] is PC-3. The experiment in a line: Cytotoxicity against human PC3 cells after 48 hrs by MTT assay. Type of test: functional, cell-based. Conditions: PC-3, 48 h. In short, it runs like this: as §1
Test [3] relates to MDA-MB-231. As to the kind of experiment: Cytotoxicity against human MDA-MB-231 cells after 48 hrs by MTT assay. Type of test: functional, cell-based. To be noted: MDA-MB-231, 48 h. In short, it runs like this:
as §1

Test [4] concerns Aorta. The experiment in a line: Antiangiogenic activity in Sprague-Dawley rat aortic ring assessed as inhibition of blood vessel formation at 0.1 uM after 6 days by inverted microscopic analysis. Type of test: functional, tissue-based. In short, it runs like this:
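Sprague-Dawley rat aortic segments were embedded in wells coated with growth factor-reduced Matrigel. They were cultured for 6 d with or without compound, and untreated wells served as control. Microvessel sprouting from the segments was scored.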

Calls of active or inactive are those of the source. The calls are words filed in the database; no cut-off is given here.

For orientation: IC50 means the concentration that inhibits the measured activity by half. High values mean weaker potency in that assay, low ones greater potency in that assay.

For the compound `CNC(=O)c1cc(Oc2cccc(NC(=S)Nc3cccc(C(F)(F)F)c3)c2)ccn1`, the figures for the IC50 in test [1], in test [2] and in test [3] were 25.3 µM, 24.5 µM and greater than 100 µM, respectively.

In the case of `O=C(c1cc(Oc2cccc(NC(=S)Nc3cccc(C(F)(F)F)c3)c2)ccn1)N1CCCC1`, the IC50 in test [1] is 19.2 µM; in test [2] it was 27 µM; in test [3], 35.4 µM.

With `CNC(=O)c1cc(Oc2ccc(NC(=O)Nc3ccc(Cl)c(C(F)(F)F)c3)cc2)ccn1` [SORAFENIB], in test [2], the IC50 was 6.8 µM. The inhibition result in test [4] was “Active”.

With `CCNC(=O)c1cc(Oc2cccc(NC(=S)Nc3ccc(Cl)c(C(F)(F)F)c3)c2)ccn1`, the IC50 in test [1] was 6.9 µM; in test [2] it was 8.5 µM; in test [3] it was 22.1 µM. The inhibition result in test [4] is “Active”.

Turning to `O=C(c1cc(Oc2cccc(NC(=S)Nc3ccc(Cl)c(C(F)(F)F)c3)c2)ccn1)N1CCCC1`, the IC50 in test [1] is 22.4 µM; in test [2] it was 12.1 µM; in test [3], 40.2 µM.

For the compound `O=C(NCc1ccccc1)c1cc(Oc2cccc(NC(=S)Nc3cccc(C(F)(F)F)c3)c2)ccn1`, the IC50 amounted to 7.5 µM in test [1], 11 µM in test [2] and 75 µM in test [3].

`CNC(=O)c1cc(Oc2cccc(NC(=S)Nc3ccc(Cl)c(C(F)(F)F)c3)c2)ccn1`: the IC50 in test [1] was 15.1 µM; in test [2], 16.1 µM; in test [3], 35.7 µM.

In the case of `CNC(=O)c1cc(Oc2cccc(NC(=S)Nc3ccc(Cl)cc3)c2)ccn1`, the IC50 in test [1] was 39.4 µM; in test [2], 24.1 µM; in test [3], greater than 100 µM.

Consider `CNC(=O)c1cc(Oc2cccc(NC(=S)Nc3ccc(OC(F)(F)F)cc3)c2)ccn1`, for which the half-maximal inhibitory concentration (IC50) was 33.8 µM in test [1], 34.7 µM in test [2] and greater than 100 µM in test [3].

On to `O=C(NC1CC1)c1cc(Oc2cccc(NC(=S)Nc3cccc(C(F)(F)F)c3)c2)ccn1`, for which the results for the IC50 in test [1], in test [2] and in test [3] were 20.2 µM, 22.1 µM and 34.8 µM, respectively.

For `CNC(=O)c1cc(Oc2cccc(NC(=S)Nc3ccc(F)c(F)c3)c2)ccn1`, the IC50 in test [1] was 30.3 µM; in test [2], 33.1 µM; in test [3], greater than 100 µM.

Regarding `CC(C)NC(=O)c1cc(Oc2cccc(NC(=S)Nc3ccc(Cl)cc3)c2)ccn1`, the IC50 worked out at 22.1 µM in test [1], 21.2 µM in test [2] and 87.5 µM in test [3].

Turning to `O=C(NCc1ccccc1)c1cc(Oc2cccc(NC(=S)Nc3ccc(Cl)cc3)c2)ccn1`, the concentration for half-maximal inhibition (IC50) in test [1] was 16.5 µM; in test [2] it was 15.8 µM; in test [3], greater than 100 µM.

Take `O=C(NC1CCCCC1)c1cc(Oc2cccc(NC(=S)Nc3ccc(Cl)c(C(F)(F)F)c3)c2)ccn1`: the IC50 was 2.8 µM in test [1], 2.2 µM in test [2] and 34.2 µM in test [3]. For the same compound, the inhibition result in test [4] was “Active”.

On to `O=C(NC1CCCCC1)c1cc(Oc2cccc(NC(=S)Nc3cccc(C(F)(F)F)c3)c2)ccn1`, for which the IC50 in test [1] is 8.4 µM; in test [2] it was 16.8 µM; in test [3], greater than 100 µM.

`CCNC(=O)c1cc(Oc2cccc(NC(=S)Nc3ccc(F)c(F)c3)c2)ccn1`: the IC50 in test [1] is 30.3 µM; in test [2], 26.3 µM; in test [3], greater than 100 µM.

As for `CNC(=O)c1cc(Oc2cccc(NC(=S)Nc3ccc(Cl)cc3Cl)c2)ccn1`, the IC50 in test [1] was 41.2 µM; in test [2], 37.8 µM; in test [3], greater than 100 µM.

On to `O=C(NC1CC1)c1cc(Oc2cccc(NC(=S)Nc3ccc(Cl)c(C(F)(F)F)c3)c2)ccn1`, for which the 50% inhibitory concentration (IC50) in test [1] was found to be 9.3 µM; in test [2], 6.8 µM; in test [3] it was 21.2 µM.

Turning to `O=C(c1cc(Oc2cccc(NC(=S)Nc3ccc(OC(F)(F)F)cc3)c2)ccn1)N1CCCC1`, the IC50 in test [1] was 17.8 µM; in test [2] it was 34.1 µM; in test [3] it was 37.8 µM.

With `O=C(NCc1ccccc1)c1cc(Oc2cccc(NC(=S)Nc3ccc(OC(F)(F)F)cc3)c2)ccn1`, the IC50 in test [1] was 7.4 µM; in test [2], 6.8 µM; in test [3] it was greater than 100 µM.

With `CC(C)NC(=O)c1cc(Oc2cccc(NC(=S)Nc3ccc(OC(F)(F)F)cc3)c2)ccn1`, the IC50 in test [1] is 18.1 µM; in test [2] it was 11.8 µM; in test [3], greater than 100 µM.

Regarding `CCNC(=O)c1cc(Oc2cccc(NC(=S)Nc3cccc(C(F)(F)F)c3)c2)ccn1`, the figures for the IC50 in test [1], in test [2] and in test [3] were 19.4 µM, 18.3 µM and 53.1 µM, respectively.

For the compound `O=C(NC1CCCCC1)c1cc(Oc2cccc(NC(=S)Nc3ccc(F)c(F)c3)c2)ccn1`, the values for the half-maximal inhibitory concentration (IC50) in test [1], in test [2] and in test [3] were 8.9 µM, 8.1 µM and greater than 100 µM, respectively. The inhibition entry in test [4] is “Active”.

For `O=C(c1cc(Oc2cccc(NC(=S)Nc3ccc(F)c(F)c3)c2)ccn1)N1CCCC1`, the results for the IC50 in test [1], in test [2] and in test [3] were 52 µM, 45.6 µM and greater than 100 µM, respectively.

The record behind these values is ChEMBL document CHEMBL2157976, “Design, synthesis and biological activities of sorafenib derivatives as antitumor agents” (Bioorg Med Chem Lett, 2012).
